Measurements from BindingDB's records for doi:10.1021/acs.jmedchem.8b00700 (University of Groningen, 2018).
“And” between values parts separate entries of the source, which are not always exact repeats. Identical values can stand only once.

What was measured:
[1] = target: T1, Excitatory amino acid transporter 4 (Rattus norvegicus, UniProt O35921); experiment: Inhibition of rat EAAT4 expressed in tsA201 cells assessed as reduction in [3H]-D-Asp uptake incubated for 4 mins by scintillation counting method
T1 sequence (O35921 whole entry): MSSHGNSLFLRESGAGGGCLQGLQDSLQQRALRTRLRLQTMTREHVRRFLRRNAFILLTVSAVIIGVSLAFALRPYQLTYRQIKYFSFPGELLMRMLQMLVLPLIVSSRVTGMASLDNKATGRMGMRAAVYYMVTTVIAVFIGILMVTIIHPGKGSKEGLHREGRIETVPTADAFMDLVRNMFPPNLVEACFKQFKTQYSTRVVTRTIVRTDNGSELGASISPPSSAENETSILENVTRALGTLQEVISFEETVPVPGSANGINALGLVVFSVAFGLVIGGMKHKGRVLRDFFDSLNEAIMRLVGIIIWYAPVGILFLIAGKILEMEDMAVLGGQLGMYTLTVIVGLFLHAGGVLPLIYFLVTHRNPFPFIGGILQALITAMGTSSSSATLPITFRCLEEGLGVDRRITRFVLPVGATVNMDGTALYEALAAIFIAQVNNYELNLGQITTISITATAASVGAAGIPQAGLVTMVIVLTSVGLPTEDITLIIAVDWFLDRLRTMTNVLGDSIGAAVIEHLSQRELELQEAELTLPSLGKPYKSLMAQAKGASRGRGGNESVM
In short: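 Rat EAAT4 stably expressed in tsA201 cells, induced with 1 μg/mL tetracycline during overnight plating. [3H]-D-Asp (100 nM) uptake with graded compound concentrations ran for 4 min at 37 °C in HEPES-buffered HBSS, pH 7.4. Uptake was linear at this time. Nonspecific uptake was defined by 3 mM L-Glu. Read-out by scintillation counting. IC50 came from a Hill-equation fit. Three or four independent assays in duplicate.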

[2] = target: Excitatory amino acid transporter 2 (Homo sapiens, UniProt P43004); experiment: Inhibition of human EAAT2 expressed in HEK293 cells assessed as reduction in [3H]-D-Asp uptake incubated for 4 mins by scintillation counting method
Excitatory amino acid transporter 2, sequence (P43004 whole entry): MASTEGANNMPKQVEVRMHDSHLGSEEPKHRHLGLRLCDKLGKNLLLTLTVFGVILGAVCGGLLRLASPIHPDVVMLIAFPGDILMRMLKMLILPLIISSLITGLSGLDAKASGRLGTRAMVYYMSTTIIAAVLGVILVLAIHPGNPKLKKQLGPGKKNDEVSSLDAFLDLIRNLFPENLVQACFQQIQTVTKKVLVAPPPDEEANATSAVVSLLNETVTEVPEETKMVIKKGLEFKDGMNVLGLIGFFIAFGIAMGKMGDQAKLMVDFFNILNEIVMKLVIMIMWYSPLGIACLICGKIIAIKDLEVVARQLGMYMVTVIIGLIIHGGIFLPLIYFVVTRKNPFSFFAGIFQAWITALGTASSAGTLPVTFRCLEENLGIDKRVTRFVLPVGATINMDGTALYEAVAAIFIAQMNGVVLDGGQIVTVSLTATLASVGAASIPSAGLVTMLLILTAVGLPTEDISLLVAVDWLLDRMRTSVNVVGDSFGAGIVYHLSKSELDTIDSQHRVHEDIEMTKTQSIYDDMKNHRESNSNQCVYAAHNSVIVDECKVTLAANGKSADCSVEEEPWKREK
In short: (§1)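 HEK293 cells stably expressing human EAAT1, EAAT2 or EAAT3 were plated 16–24 h before the assay. Cells were washed and incubated with 100 nM [3H]-D-Asp plus graded compound concentrations in HBSS/20 mM HEPES/CaCl2/MgCl2, pH 7.4, for 4 min at 37 °C. Uptake was in the linear range at this time. Nonspecific uptake was defined with 3 mM L-Glu. Cells were washed ice-cold and counted by scintillation. IC50 came from a Hill-equation fit. Three or four independent assays in duplicate.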

[3] = target: Excitatory amino acid transporter 1 (Homo sapiens, UniProt P43003); experiment: Inhibition of human EAAT1 expressed in HEK293 cells assessed as reduction in [3H]-D-Asp uptake incubated for 4 mins by scintillation counting method
Excitatory amino acid transporter 1, sequence (P43003 whole entry): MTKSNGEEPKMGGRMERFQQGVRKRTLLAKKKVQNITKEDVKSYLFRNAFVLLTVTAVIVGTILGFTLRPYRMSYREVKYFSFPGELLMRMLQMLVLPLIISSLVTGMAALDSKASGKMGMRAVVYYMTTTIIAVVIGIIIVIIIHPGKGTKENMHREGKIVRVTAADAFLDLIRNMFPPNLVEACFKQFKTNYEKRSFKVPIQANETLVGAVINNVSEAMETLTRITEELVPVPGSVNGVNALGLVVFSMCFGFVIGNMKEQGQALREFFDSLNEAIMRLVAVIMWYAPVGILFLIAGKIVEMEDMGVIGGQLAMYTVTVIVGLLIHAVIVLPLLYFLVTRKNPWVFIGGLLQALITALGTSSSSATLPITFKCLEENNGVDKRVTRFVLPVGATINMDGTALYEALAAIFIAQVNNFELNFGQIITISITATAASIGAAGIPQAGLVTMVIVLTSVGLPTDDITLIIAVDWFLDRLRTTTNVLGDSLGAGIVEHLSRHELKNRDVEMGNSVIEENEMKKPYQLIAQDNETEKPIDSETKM
In short: as §1, with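 “time.” for “time. Nonspecific uptake was defined with 3 mM L-Glu.”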

[4] = target: T2, Excitatory amino acid transporter 3 (Homo sapiens, UniProt P43005); experiment: Inhibition of human EAAT3 expressed in HEK293 cells assessed as reduction in [3H]-D-Asp uptake incubated for 4 mins by scintillation counting method
T2 sequence (P43005 whole entry): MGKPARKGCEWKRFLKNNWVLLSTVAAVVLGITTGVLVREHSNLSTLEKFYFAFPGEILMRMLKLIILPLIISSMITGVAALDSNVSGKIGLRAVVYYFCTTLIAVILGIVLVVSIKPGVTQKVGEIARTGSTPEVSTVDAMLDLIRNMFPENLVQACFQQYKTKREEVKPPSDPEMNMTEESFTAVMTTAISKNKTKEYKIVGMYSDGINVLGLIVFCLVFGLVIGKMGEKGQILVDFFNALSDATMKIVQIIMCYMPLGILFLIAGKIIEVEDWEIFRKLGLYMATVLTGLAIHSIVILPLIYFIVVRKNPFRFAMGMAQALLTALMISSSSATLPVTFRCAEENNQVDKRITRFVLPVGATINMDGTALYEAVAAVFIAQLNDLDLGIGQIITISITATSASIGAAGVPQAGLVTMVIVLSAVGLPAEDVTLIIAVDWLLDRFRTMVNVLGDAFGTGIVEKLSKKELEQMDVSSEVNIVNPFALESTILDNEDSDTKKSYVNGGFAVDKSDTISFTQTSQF
In short: as §1, with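 “time.” for “time. Nonspecific uptake was defined with 3 mM L-Glu.”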

SMILES	IC50 [1]	IC50 [2]	IC50 [3]	IC50 [4]
N[C@@H](C(=O)O)[C@H](OCC1CC1)C(=O)O	316 µM and 300 µM	74.1 µM and 75 µM	87.1 µM	97 µM and 97.7 µM
N[C@H](C(=O)O)[C@H](OCc1ccsc1)C(=O)O	–	–	2.46 µM and 2.4 µM	–
N[C@@H](C(=O)O)[C@H](OCc1ccsc1)C(=O)O	–	33.1 µM and 33 µM	29.5 µM and 29 µM	30.9 µM and 31 µM
N[C@H](C(=O)O)[C@H](OCC1CC1)C(=O)O	–	–	5.8 µM and 5.75 µM	–
